Data from ChEMBL document CHEMBL4049443, “Discovery of 2-[[2-Ethyl-6-[4-[2-(3-hydroxyazetidin-1-yl)-2-oxoethyl]piperazin-1-yl]-8-methylimidazo[1,2-a]pyridin-3-yl]methylamino]-4-(4-fluorophenyl)thiazole-5-carbonitrile (GLPG1690), a First-in-Class Autotaxin Inhibitor Undergoing Clinical Evaluation for the Treatment of Idiopathic Pulmonary …” (J Med Chem, 2017).
pIC50: −log10 of the molar value. Active and inactive are the calls of the source. No cut-off for these calls is given here.

Experiments:
[1] = biological target: Cytochrome P450 3A4 (Homo sapiens, UniProt P08684); test: Time-dependent inhibition of human liver microsomes CYP3A4; assay type: ADME
Chain of Cytochrome P450 3A4 (P08684 whole entry): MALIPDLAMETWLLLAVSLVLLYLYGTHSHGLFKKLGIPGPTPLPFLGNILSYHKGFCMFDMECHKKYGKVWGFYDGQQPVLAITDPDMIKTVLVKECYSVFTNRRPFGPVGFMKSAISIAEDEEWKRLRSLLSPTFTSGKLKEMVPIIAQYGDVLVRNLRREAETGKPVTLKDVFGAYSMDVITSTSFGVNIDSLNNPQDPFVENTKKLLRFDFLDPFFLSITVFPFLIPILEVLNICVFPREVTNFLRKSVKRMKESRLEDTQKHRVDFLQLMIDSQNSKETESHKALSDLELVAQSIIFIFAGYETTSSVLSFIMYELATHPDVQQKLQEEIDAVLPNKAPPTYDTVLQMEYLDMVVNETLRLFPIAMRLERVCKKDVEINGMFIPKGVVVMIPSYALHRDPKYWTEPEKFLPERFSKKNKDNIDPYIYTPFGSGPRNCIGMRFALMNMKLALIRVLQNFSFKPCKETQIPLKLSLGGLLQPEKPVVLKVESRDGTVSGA

[2] = biological target: Autotaxin (Homo sapiens, UniProt Q13822); test: Inhibition of human ATX using LPC (16:0) as substrate after 30 mins by horseradish peroxidase/choline oxidase coupled enzyme based spectrophotometric analysis
[3] = Chemical stability of the compound in DMSO by LC-MS analysis; assay type: physicochemical
[4] = Chemical stability of the compound in DMSO by 1H NMR analysis; assay type: physicochemical
[5] = tested on: Mus musculus; test: Anti-fibrotic activity in BML-induced pulmonary fibrosis C57BL/6 mouse model assessed as reduction in fibrosis with damage of pulmonary structure at 50 mg/kg, po administered bid with 7.5 hrs interval between 2 doses for 21 days relative to control; assay type: functional, organism-based
How it was run: (§1)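 Male C57Bl/6 mice, 11 weeks at delivery, anesthetized and given intranasal bleomycin 30 μg/50 μL; PBS controls. Oral dosing twice daily, 7.5 h apart, 10 mL/kg, from challenge day for 21 days: test agent in PEG 200/0.5% MC, pirfenidone in 0.5% CMC, vehicle controls; 14−24 mice per group. Lungs stained by Mallory method, scored 1–5 (Matsuse-modified Ashcroft) as mean of 10 low-power fields; group median, Mann−Whitney.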

[6] = tested on: Mus musculus; test: Anti-fibrotic activity in BML-induced pulmonary fibrosis C57BL/6 mouse model assessed as reduction in fibrous area with severe distortion of lung structure at 50 mg/kg, po administered bid with 7.5 hrs interval between 2 doses for 21 days relative to control; assay type: functional, organism-based; how it was run: as §1
[7] = tested on: Mus musculus; test: Anti-fibrotic activity in BML-induced pulmonary fibrosis C57BL/6 mouse model assessed as reduction in fibrotic thickening of aveolar/bronchial walls at 50 mg/kg, po administered bid with 7.5 hrs interval between 2 doses for 21 days relative to control; assay type: functional, organism-based; how it was run: as §1

Structure (SMILES)	TDI [1]	pIC50 [2]	Stability [3]	Stability [4]	Activity [5]	Activity [6]	Activity [7]
CCc1nc2ccc(N3CCN(CC(=O)N4CC(O)C4)CC3)nn2c1N(C)c1nc(-c2ccc(F)cc2)c(C#N)s1	Active	7.22					
CCc1nc2cnc(N3CCN(CC(=O)N4CC(O)C4)CC3)cn2c1N(C)c1nc(-c2ccc(F)cc2)c(C#N)s1	Not Active	6.99	Unstable	Unstable			
Cc1ccc(=O)n(-c2ccccc2)c1					Active	Active	Active
